In the library only some 2.9% were active in any assay of this set; here they are far more common.
5HT1a ag = 5-HT1a (human) receptor agonism; P08908; CHO 5-HT1a Ga15 NFAT-bla reporter, FRET ratio; 0% basal, 100% maximal reference agonist; activation, % at 10 µM; 65,000 compounds, 0.56% hits; AID 567;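 active means activation above the screen-wide mean activation plus 3 SD, cut at about 19% in these data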;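 further: 0% = DMSO wells and 100% = 5-CT at EC100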
5-HT1A blocker = antagonists of human 5-HT1a serotonin receptor; CHO 5-HT1a Ga15 NFAT-bla reporter, antagonist mode; inhibition, % at 10 µM; 62,000 compounds, 0.68% hits; AID 612;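 active means inhibition above the mean of all tested compounds plus 3 SD, cut at about 43% in these data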;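 further: receptor stimulated by 5-CT agonist at 100 nM near EC80; beta-lactamase reporter measured by ratiometric fluorescence of a cleavable substrate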
S1P1 ag-PAM = agonists and agonism potentiators of human S1P1 receptor; P21453; S1P1 CRE-bla cells, forskolin, beta-lactamase FRET, potentiator mode; S1P1 agonist co-added at EC20, 2 nM; 100% = saturating reference agonist, 0% = basal; activation, % at 9.5 µM; 56,000 compounds, 0.57% hits; AID 449;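 active means activation above a cutoff set at the mean activation of all tested compounds plus 3 SD, cut at about 54% in these data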;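 further: forskolin at 4 µM as EC80 and the EC20 agonist is SEW2871; 100% = SEW2871 at its EC100 plus forskolin at EC80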
HTR1E antagonist = blocks the human 5-HT1E serotonin receptor; inhibition, % at 6 µM; CHO 5-HT1E Ga15 NFAT-bla reporter, FRET, antagonist; 65,000 compounds, 0.99% hits; AID 571;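 active means inhibition above a set limit, the mean inhibition across every tested compound plus 3 SD, cut at about 29% in these data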;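 further: signal is the 460 over 535 nm emission ratio of beta-lactamase substrate; 0% = agonist plus DMSO wells and 100% = wells without agonist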
Target sequence (P28566 whole entry, looked up): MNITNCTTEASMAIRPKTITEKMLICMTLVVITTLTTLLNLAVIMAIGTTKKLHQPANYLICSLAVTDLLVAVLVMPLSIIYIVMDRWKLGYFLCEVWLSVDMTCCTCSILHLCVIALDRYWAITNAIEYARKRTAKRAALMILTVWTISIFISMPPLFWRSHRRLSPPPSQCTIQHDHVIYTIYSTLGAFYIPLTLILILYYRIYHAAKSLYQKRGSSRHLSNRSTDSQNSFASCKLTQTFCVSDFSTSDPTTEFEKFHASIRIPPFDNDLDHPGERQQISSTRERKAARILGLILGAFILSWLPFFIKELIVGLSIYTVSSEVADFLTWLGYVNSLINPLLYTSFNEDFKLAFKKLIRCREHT
HTR1E agonist = activates the human 5-HT1E serotonin receptor. CHO 5-HT1E Ga15 NFAT-bla reporter, FRET; 0% DMSO wells, 100% control agonist wells. activation, % at 6 µM. 65,000 compounds, 0.69% hits;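 active means activation above a set limit, the screen-wide mean activation plus 3 SD, cut at about 8.5% in these data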;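 further: 100% = positive control agonist at 1 µM giving full maximal response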
S1P3 ag = agonists of human S1P3 receptor. 60,000 compounds, 0.1% hits. S1P3 NFAT-BLA reporter cells, agonism, FRET ratio; relative to 1 µM S1P, basal subtracted. activation, % at 4.5 µM. Q99500;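 active means activation above the screen-wide mean plus 3 SD, cut at about 4.5% in these data, passing the limit was not always enough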
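material = human S1P3 NFAT-BLA reporter CHO cells | schedule = 4 h compound at 37 °C, 2 h substrate at RT | measured by = fluorescent BLA substrate, ex 405 nm, em 460/535 nm ratio | controls = 1 µM S1P reference | replication = primary once, confirmation triplicate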
* hit, by the source's call; x = no result given.

SMILES	5HT1a ag	5-HT1A blocker	S1P1 ag-PAM	HTR1E antagonist	HTR1E agonist	S1P3 ag
CCN1CCN(c2ncc(C(=O)Nc3ccccc3C(=O)OC)c3ccccc23)CC1	0.6	0.1	-4.1	5.8	16.8*	0.2
COC(=O)c1cn(NC(=O)c2ccc3c(c2)OCO3)c(=O)c2ccccc12	-0.6	-3.8	x	-11.1	0.7	x
c1ccc2c(c1)nc(-c1ccncc1)n1nnnc21	-3.1	-1.2	-12.6	2.4	0.4	-0.3
Cn1nnc(NCc2cc(Br)ccc2OCc2cccs2)n1	-2.5	16.1	24.7	13.1	-1.7	-1.3
Fc1ccccc1CSc1nnnn1-c1ccc2c(c1)OCO2	-1.9	22.3	x	35.0*	-0.7	-1.6
Cc1nc2sccn2c1-c1csc(NCc2ccccc2)n1	-0.2	7.1	112.9*	-27.2	1.3	-1.0
Cc1ccccc1OCCCCc1c(C)n[nH]c1C	-3.4	15.2	130.6*	9.0	0.2	-1.6
CCOC(=O)c1ccccc1NC1CC(=O)N(c2ccccc2C)C1=O (stereo unspecified)	-0.2	-6.7	14.9	2.3	0.0	-0.1
CCC(C)c1ccc2oc(-c3ccc(NC(=O)c4ncn[nH]4)cc3)nc2c1 (stereo unspecified)	2.3	-8.1	97.6*	-4.9	-1.0	15.8*
CCCn1c(SCC(=O)Nc2ccccc2-c2ccccc2)nnc1-c1ccoc1C	0.3	16.0	25.1	-11.8	-0.1	0.6
COc1ccc(-c2nn(CC(=O)N(C)C)c(=O)c3ccccc23)cc1	0.2	6.4	x	-2.3	0.1	-0.2
COc1ccccc1N1CCN(c2cc(N3CCCC3)nc(C)n2)CC1	-0.4	7.4	-10.5	2.3	0.1	-0.4
Cc1c(-n2cc(C(=O)c3ccccc3O)cc(C#N)c2=O)c(=O)n(-c2ccccc2)n1C	325.0*	-10.2	3.4	-1.8	0.2	0.2
N#CC1=C(N)N(c2ccccc2)C(c2ccco2)C1(C#N)C#N (stereo unspecified)	41.7*	22.2	7.4	26.9	-2.5	-0.9
Nc1cc(OC(=O)c2cccs2)nn1S(=O)(=O)c1ccccc1	-3.1	8.5	-10.9	-1.4	-0.6	-0.2
O=C1c2[nH]nc(-c3ccccc3O)c2C(c2ccc(F)cc2)N1Cc1ccco1 (stereo unspecified)	4.9	53.0*	17.6	-3.9	0.1	-1.6
CCn1c(CN2CCN(C(=O)c3ccco3)CC2)nc2c1c(=O)n(C)c(=O)n2C	-3.7	-6.3	-15.6	-1.8	0.9	-1.0
COc1cc2c(cc1NC(=O)CN1C(=O)NC3(CCc4ccccc43)C1=O)oc1ccccc12 (stereo unspecified)	-1.4	45.0*	-7.5	-14.2	1.4	-0.9
CCOC(=O)C1CCCN(C(=O)c2cnn3c(C(F)F)cc(-c4ccc(C)cc4)nc23)C1 (stereo unspecified)	0.8	46.7*	x	-7.7	3.2	-1.3
O=C(Oc1ccccc1)c1ccc(-n2cnnn2)cc1	-3.4	1.8	-23.6	-2.6	0.4	-1.2
c1ccc(C(Cc2nc(-c3cccnc3)no2)c2ccccc2)cc1	-0.3	15.3	85.4*	18.5	-0.9	20.3*
CCC(C(=O)NC1CCCC1)N(Cc1ccco1)C(=O)Cn1nnc(-c2ccc(C)cc2)n1 (stereo unspecified)	-1.6	19.3	7.9	4.9	9.0*	-1.5
CC(C)(C)c1cc(Cc2ccccc2)[nH]n1	-1.2	-5.3	-11.1	-4.0	-0.5	0.2
Cc1ccc(Cl)cc1N1CCN(C(=O)CCC(=O)O)CC1	-0.9	6.0	x	0.7	14.1*	x
COc1ccc(N=c2oc3cc(O)ccc3cc2C(=O)NCC2CCCO2)cc1 (stereo unspecified)	25.8*	-6.8	-16.9	-10.6	5.8	0.8
O=C(Nc1ccc(Cl)cc1)N1CCC(c2nc(-c3ccc(F)cc3)no2)CC1	-1.9	47.4*	57.1*	22.4	-0.5	-0.9
COc1cc(OC)cc(C(=O)NCC2CCCO2)c1 (stereo unspecified)	-1.8	-5.2	-17.9	-5.0	-0.7	1.6
CCCCn1c(NC(=O)CC)c(C#N)c2nc3ccccc3nc21	4.1	11.3	-1.1	6.2	3.0	0.4
